BindingDB's records for doi:10.1016/j.ejmech.2019.111879 (University of Bonn, 2020)

What was measured:
[1] = molecular target: T1, Adenosine receptor A1 (Rattus norvegicus, UniProt P25099); assay: Displacement of [3H]DPCPX from rat brain cortical membrane A1AR assessed as GTP shift
T1 sequence (P25099 whole entry): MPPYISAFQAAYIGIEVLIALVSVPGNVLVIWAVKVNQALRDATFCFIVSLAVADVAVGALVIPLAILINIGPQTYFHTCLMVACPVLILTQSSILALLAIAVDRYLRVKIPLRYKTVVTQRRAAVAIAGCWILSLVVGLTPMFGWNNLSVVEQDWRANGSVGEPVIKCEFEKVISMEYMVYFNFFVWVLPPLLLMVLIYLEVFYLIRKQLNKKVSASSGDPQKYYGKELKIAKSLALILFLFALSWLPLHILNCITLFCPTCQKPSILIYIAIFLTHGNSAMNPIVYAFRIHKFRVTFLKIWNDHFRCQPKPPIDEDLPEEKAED

[2] = molecular target: T2, Adenosine receptor A3 (Rattus norvegicus, UniProt P28647); assay: Antagonist activity at rat A3AR expressed in CHO cells assessed as reduction in NECA-induced inhibition of forskolin-stimulated cAMP accumulation at 3 uM incubated for 2 hrs by fluorescence based assay
T2 sequence (P28647 whole entry): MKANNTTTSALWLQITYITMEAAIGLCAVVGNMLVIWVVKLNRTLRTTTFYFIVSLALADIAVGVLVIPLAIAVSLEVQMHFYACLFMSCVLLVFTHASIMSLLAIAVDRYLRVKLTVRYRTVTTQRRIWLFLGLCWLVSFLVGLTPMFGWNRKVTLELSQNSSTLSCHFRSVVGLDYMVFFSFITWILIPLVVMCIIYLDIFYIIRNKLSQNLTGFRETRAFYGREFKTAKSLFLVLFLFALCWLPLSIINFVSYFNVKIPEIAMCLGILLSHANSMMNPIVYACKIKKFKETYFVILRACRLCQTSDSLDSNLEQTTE
Outline: (§1)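 CHO cells stably expressing rat A3 AR, seeded at 150,000-200,000 cells/well. Cells washed, then held 2 h at 37 °C in HBSS with 20 mM HEPES (pH 7.3) and 2 U/ml adenosine deaminase. Forskolin (10 μM) plus NECA concentration series added at 36.5 °C, with or without test compound. Stopped by hot lysis solution (90 °C, 4 mM Na2EDTA, Triton X-100). Data normalized to forskolin (100%) and buffer (0%). KB calculated, n=3.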

[3] = molecular target: T2, Adenosine receptor A3; assay: Antagonist activity at rat A3AR expressed in CHO cells assessed as reduction in NECA-induced inhibition of forskolin-stimulated cAMP accumulation at 10 uM incubated for 2 hrs by fluorescence based assay; outline: as §1
[4] = molecular target: T2, Adenosine receptor A3; assay: Antagonist activity at rat A3AR expressed in CHO cells assessed as reduction in NECA-induced inhibition of forskolin-stimulated cAMP accumulation incubated for 2 hrs by fluorescence based assay; outline: as §1

Row | SMILES | GTP shift [1] | EC50 [2] [nM] | EC50 [3] [nM] | EC50 [4] [nM]
1 | O=C(Nc1nc(-c2ccccc2)c(C(=O)c2ccc(Cl)cc2)s1)c1ccccc1 | 1 | – | – | –
2 | COc1ccc(C(=O)Nc2nc(-c3ccccc3)c(C(=O)c3ccc(C)cc3)s2)cc1 | 1 | – | – | –
3 | O=C(Nc1nc(-c2ccccc2)c(-c2nc3ccccc3c(=O)n2-c2ccc(Cl)cc2)s1)c1ccco1 | – | 57 | 1720 | 5.3
4 | Cc1ccc(C(=O)c2sc(NC(=O)c3ccco3)nc2-c2ccccc2)cc1 | 1.3 | – | – | –
5 | O=C(Nc1nc(-c2ccccc2)c(C(=O)c2ccc(F)cc2F)s1)c1ccccc1 | 0.9 | – | – | –
